Measurements: ChEMBL document CHEMBL3526127, “Absorption, elimination, and metabolism of CS-1036, a novel α-amylase inhibitor in rats and monkeys, and the relationship between gastrointestinal distribution and suppression of glucose absorption” (Drug Metab Dispos, 2013)

How the values were obtained:
[1] = Drug distribution in F344 rat cecum at 1 mg/kg, po administered as single dose after 2 hrs by scintillation counting method; assay type: ADME, organism-based, Caecum; set-up: dose 1 mg/kg, route oral; settings: in vivo
Summary of the method: (§1)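 [14C]-labelled drug (1 mg/kg, 42.4 µCi/kg) was given orally to fasted F344 rats (148–168 g, n = 3). Contents of stomach, duodenum+jejunum, ileum and cecum were washed out with water at 0.5–8 h, homogenized, solubilized and counted by liquid scintillation. Results are % of dose, mean ± S.D.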

[2] = Drug excretion in F344 rat feces at 1 mg/kg, iv administered as single dose after 0 to 48 hrs by scintillation counting method; assay type: ADME, organism-based; set-up: dose 1 mg/kg, route intravenous; settings: in vivo
Summary of the method: (§2)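 Fasted F344 rats (152–156 g iv via tail vein; 154–159 g oral; n = 4) received [14C]-labelled drug at 1 mg/kg (41.9 µCi/kg). Animals were kept in metabolic cages; urine and feces were collected to 168 h, and expired CO2 was trapped in 2-aminoethanol/2-methoxyethanol (1:1) to 48 h. Samples were counted by liquid scintillation (feces homogenized). Results are % of dose, mean ± S.D.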

Cynomolgus monkey [3] = test: Drug excretion in cynomolgus monkey assessed as drug level found during cage washing at 3 mg/kg, po administered as single dose after 0 to 48 hrs by scintillation counting method; assay type: ADME, organism-based, Macaca fascicularis; set-up: dose 3 mg/kg, route oral; settings: in vivo
Summary of the method: (§3)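 Fasted cynomolgus monkeys (n = 4) received [14C]-labelled drug at 3 mg/kg, iv via saphenous vein (191 µCi/kg) or orally by stomach catheter (156.5 µCi/kg). Urine, feces and water cage-wash were collected to 336 h. Samples were counted by liquid scintillation; feces were homogenized in 4-fold water. Results are % of dose, mean ± S.D.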

[4] = Drug distribution in F344 rat cecum at 1 mg/kg, po administered as single dose after 4 hrs by scintillation counting method; assay type: ADME, organism-based, Caecum; set-up: dose 1 mg/kg, route oral; settings: in vivo; summary of the method: as §1
[5] = Ratio of drug level in blood to plasma in cynomolgus monkey after 5 mins; assay type: ADME, Macaca fascicularis
[6] = Drug excretion in F344 rat urine at 1 mg/kg, iv administered as single dose after 0 to 48 hrs by scintillation counting method; assay type: ADME, organism-based; set-up: dose 1 mg/kg, route intravenous; settings: in vivo; summary of the method: as §2
Plasma = test: Drug metabolism in po dosed monkey plasma by LC-MS/MS method; settings: cynomolgus monkey, in vivo
Ileum = test: Drug distribution in F344 rat ileum at 1 mg/kg, po administered as single dose after 2 hrs by scintillation counting method; assay type: ADME, organism-based; set-up: dose 1 mg/kg, route oral; settings: in vivo; summary of the method: as §1
[7] = Drug metabolism in po dosed F344 rat urine assessed as 1,4-dideoxy-1,4-imino-D-arabinitol formation by LC-MS/MS method; assay type: ADME, organism-based; settings: in vivo
[8] = Drug excretion in cynomolgus monkey feces at 3 mg/kg, po administered as single dose after 0 to 48 hrs by scintillation counting method; assay type: ADME, organism-based, Macaca fascicularis; set-up: dose 3 mg/kg, route oral; settings: in vivo; summary of the method: as §3
Cynomolgus monkey [9] = test: Drug excretion in cynomolgus monkey assessed as drug level found during cage washing at 3 mg/kg, iv administered as single dose after 0 to 336 hrs by scintillation counting method; assay type: ADME, organism-based, Macaca fascicularis; set-up: dose 3 mg/kg, route intravenous; settings: in vivo; summary of the method: as §3
[10] = Ratio of drug level in blood to plasma in human after 5 mins; assay type: ADME
[11] = Drug excretion in F344 rat urine at 1 mg/kg, po administered as single dose after 0 to 168 hrs by scintillation counting method; assay type: ADME, organism-based; set-up: dose 1 mg/kg, route oral; settings: in vivo; summary of the method: as §2
[12] = Drug excretion in F344 rat feces at 1 mg/kg, iv administered as single dose after 0 to 168 hrs by scintillation counting method; assay type: ADME, organism-based; set-up: dose 1 mg/kg, route intravenous; settings: in vivo; summary of the method: as §2
Cynomolgus monkey [13] = test: Total drug excretion in cynomolgus monkey at 3 mg/kg, po administered as single dose after 0 to 336 hrs by scintillation counting method; assay type: ADME, organism-based, Macaca fascicularis; set-up: dose 3 mg/kg, route oral; settings: in vivo
Summary of the method: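 Fasted male cynomolgus monkeys (n = 4) were dosed with 14C-labelled drug at 3 mg/kg, iv via saphenous vein (191 µCi/kg) or orally by stomach catheter (156.5 µCi/kg). Urine, feces and cage-wash water were collected to 336 h. Radioactivity was measured by liquid scintillation counting, with feces homogenized in water, and expressed as % of dose.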

[14] = Volume of distribution at steady state in cynomolgus monkey at 3 mg/kg, iv administered as single dose by LC-MS/MS method; assay type: ADME, organism-based, Macaca fascicularis; set-up: dose 3 mg/kg, route intravenous; settings: in vivo, read-out: Vdss
Summary of the method: (§4)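 Male F344 rats (146–185 g) and male cynomolgus monkeys (3.48–4.29 kg), n = 4 each, fasted overnight, received single iv or oral doses of 0.3, 1.0, 3.0 or 10.0 mg/kg. Monkeys had 2-week washouts between doses. Plasma was sampled to 48 h and assayed by LC-MS/MS with deuterated internal standard. Noncompartmental analysis: tmax observed; t1/2 by regression on ≥3 terminal log points; Vss = dose·AUMC/(AUC0–inf)²; Foral = oral/iv AUC0–inf at the same dose.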

[15] = AUC (0 to infinity) in cynomolgus monkey at 3 mg/kg, iv administered as single dose by LC-MS/MS method; assay type: ADME, organism-based, Macaca fascicularis; set-up: time infinity, dose 3 mg/kg, route intravenous; settings: plasma
Summary of the method: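 Fasted male F344 rats (146–185 g) or male cynomolgus monkeys (3.48–4.29 kg), n = 4 per dose, given single iv or oral dose of 0.3, 1.0, 3.0 or 10.0 mg/kg; monkeys dosed with 2-week washouts. Blood sampled to 48 h; plasma stored frozen. LC-MS/MS with deuterated internal standard. Noncompartmental analysis: AUClast by trapezoidal rule; AUC0–inf = AUClast + Ctz/terminal rate constant; mean ± S.D.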

[16] = Half life in cynomolgus monkey at 10 mg/kg, iv administered as single dose by LC-MS/MS method; assay type: ADME, organism-based, Macaca fascicularis; set-up: dose 10 mg/kg, route intravenous; settings: in vivo; summary of the method: as §4
[17] = Cmax in F344 rat at 1 mg/kg, po administered as single dose by LC-MS/MS method; assay type: ADME, organism-based; set-up: dose 1 mg/kg, route oral; settings: in vivo
Summary of the method: (§5)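 Fasted male F344 rats (146–185 g) and cynomolgus monkeys (3.48–4.29 kg), n = 4 each, received a single oral dose; monkeys had 2-week washouts. Plasma sampled up to 48 h, stored at […], assayed by LC-MS/MS with a deuterated internal standard. Cmax taken from observed data by noncompartmental analysis; mean ± S.D. (n = 3 or 4).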

[18] = Clearance in F344 rat at 3 mg/kg, iv administered as single dose by LC-MS/MS method; assay type: ADME, organism-based; set-up: dose 3 mg/kg, route intravenous; settings: in vivo
Summary of the method: (§6)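 Fasted male F344 rats (146–185 g) and male cynomolgus monkeys (3.48–4.29 kg), n = 4 each, received a single iv dose; monkeys had 2-week washouts between doses. Blood was sampled up to 48 h and plasma stored at […]. Plasma parent was quantified by LC-MS/MS with a deuterated internal standard. CL = dose/AUC0–inf by noncompartmental analysis; mean ± S.D.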

[19] = Half life in cynomolgus monkey at 3 mg/kg, iv administered as single dose by LC-MS/MS method; assay type: ADME, organism-based, Macaca fascicularis; set-up: dose 3 mg/kg, route intravenous; settings: in vivo; summary of the method: as §4
[20] = Oral bioavailability in F344 rat at 1 mg/kg administered as single dose by LC-MS/MS method; assay type: ADME, organism-based; settings: in vivo; summary of the method: as §4
[21] = Oral bioavailability in cynomolgus monkey at 3 mg/kg administered as single dose by LC-MS/MS method; assay type: ADME, organism-based, Macaca fascicularis; settings: in vivo; summary of the method: as §4
[22] = Volume of distribution at steady state in cynomolgus monkey at 0.3 mg/kg, iv administered as single dose by LC-MS/MS method; assay type: ADME, organism-based, Macaca fascicularis; set-up: dose 0.3 mg/kg, route intravenous; settings: in vivo, read-out: Vdss; summary of the method: as §4
[23] = Clearance in F344 rat at 1 mg/kg, iv administered as single dose by LC-MS/MS method; assay type: ADME, organism-based; set-up: dose 1 mg/kg, route intravenous; settings: in vivo; summary of the method: as §6
[24] = Half life in cynomolgus monkey at 1 mg/kg, iv administered as single dose by LC-MS/MS method; assay type: ADME, organism-based, Macaca fascicularis; set-up: dose 1 mg/kg, route intravenous; settings: in vivo; summary of the method: as §4
[25] = Cmax in cynomolgus monkey at 0.3 mg/kg, po administered as single dose by LC-MS/MS method; assay type: ADME, organism-based, Macaca fascicularis; set-up: dose 0.3 mg/kg, route oral; settings: in vivo; summary of the method: as §5

Question: For C[C@H]1O[C@@H](O[C@H]2[C@H](O)[C@@H](O)[C@@H](O[14C@H]3[14C@H](O)[14CH2]N[14C@@H]3[14CH2]O)O[C@@H]2CO)[C@H](O)[C@@H](O)[C@@H]1O, which Drug uptake [1] is on record?
Answer: The Drug uptake was 49.9%.

Question: And the Drug excretion [2]?
Answer: Its Drug excretion is 15.66%.

Question: And the Drug excretion (Cynomolgus monkey [3])?
Answer: Its Drug excretion is 0.76%.

Question: What about the Drug uptake [4] of the same compound?
Answer: Its Drug uptake is 49.4%.

Question: And the blood plasma ratio at 5 min [5]?
Answer: The blood plasma ratio at 5 min was 0.595.

Question: What about the Drug excretion [6] of the same compound?
Answer: Its Drug excretion is 70.49%.

Question: And the Drug metabolism (Plasma)?
Answer: The Drug metabolism was “metabolite_not_detected”.

Question: What about the Drug uptake (Ileum) of the same compound?
Answer: The Drug uptake was 33.9%.

Question: And the Drug metabolism [7]?
Answer: Its Drug metabolism is “metabolite_detected”.

Question: What about the Drug excretion [8] of the same compound?
Answer: Its Drug excretion is 78.5%.

Question: What about the Drug excretion (Cynomolgus monkey [9]) of the same compound?
Answer: The Drug excretion was 14.5%.

Question: What about the blood plasma ratio at 5 min [10] of the same compound?
Answer: The blood plasma ratio at 5 min was 0.521.

Question: What about the Drug excretion [11] of the same compound?
Answer: Its Drug excretion is 15.32%.

Question: What about the Drug excretion [12] of the same compound?
Answer: Its Drug excretion is 17.82%.

Question: And the Drug excretion (Cynomolgus monkey [13])?
Answer: The Drug excretion was 95.15%.

Question: Which Vd [14] does the source give for C[C@H]1O[C@@H](O[C@H]2[C@H](O)[C@@H](O)[C@@H](O[C@H]3[C@H](O)CN[C@@H]3CO)O[C@@H]2CO)[C@H](O)[C@@H](O)[C@@H]1O here?
Answer: Its Vd is 0.262 L/kg.

Question: What about the AUC(0-inf) [15] of the same compound?
Answer: The AUC(0-inf) was 18200 ng·h/mL.

Question: What about the half-life [16] of the same compound?
Answer: The half-life was 30 h.

Question: What about the Cmax [17] of the same compound?
Answer: Its Cmax is 45.5 ng/mL.

Question: And the clearance [18]?
Answer: Its clearance is 2.67 mL/min/kg.

Question: What about the half-life [19] of the same compound?
Answer: Its half-life is 25.1 h.

Question: And the bioavailability [20]?
Answer: The bioavailability was 2.33%.

Question: And the bioavailability [21]?
Answer: Its bioavailability is 1.05%.

Question: What about the Vd [22] of the same compound?
Answer: Its Vd is 0.233 L/kg.

Question: What about the clearance [23] of the same compound?
Answer: The clearance was 3.44 mL/min/kg.

Question: And the half-life [24]?
Answer: Its half-life is 21.4 h.

Question: And the Cmax [25]?
Answer: Its Cmax is 5.23 ng/mL.
